The record followed here is the EternaBench riboswitch data.

For the data set, the system named is MS2 coat protein. As to the kind of experiment: apparent Kd, MS2 coat protein; higher = weaker binding; RNA-MaP array; FMN 200 µM where present. An outline of the steps:
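Designs were transcribed by stalled E. coli RNA polymerase on Illumina sequencing-chip clusters. They were titrated with SNAP-549-labelled MS2 coat protein from 0.7 or 1.5 nM, doubling to 3 µM, in 100 mM Tris-HCl pH 7.5, 80 mM KCl, 4 mM MgCl2, BSA, DTT, yeast tRNA and Tween-20, without and then with constant ligand. The apparent Kd is the median of filtered per-cluster fits after normalisation of green signal to red-channel RNA signal and control-cluster median Fmax.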

[1] abbreviates: designed as: ON switch for flavin mononucleotide, no ligand.
[2] abbreviates: ligand present: flavin mononucleotide, designed as: ON switch for flavin mononucleotide.
[3] abbreviates: designed as: OFF switch for flavin mononucleotide, no ligand.
The mark [4] stands for this setting: ligand present: flavin mononucleotide, designed as: OFF switch for flavin mononucleotide.

On to “AAUGGCUAGCGCUCUGGAACUGCACAGGAUAUGAAGAGCUACAUGAGGAUCACCCAUGUUUAAAAUCAGAAGGGUGAGUAUCAG”, for which the “apparent Kd” value came to 166 nM under setting [1] and 16.2 nM under setting [2].
For “CAAAAGCUAGGAUAUACGUCAAAGGGCCCGAUCGCUCUCGGACAUGAGGAUCACCCAUGUAGAAGGAGCGCACU”, the “apparent Kd” value came out at 14.4 nM under setting [3] and 16.8 nM under setting [4].
In the case of “AAAAAACAUGAGGAUCACCCAUGUCCUCGGACGUGAGGAUAUGUACAGACUUCGGUCUGUACAGAAGGCAUGUCAA”, the “apparent Kd” value is 408 nM under setting [1] and 604 nM under setting [2].
As for “UUAUUAUAUGUAGGAUAUGCAUAUUAUUAUUGUGCAGAAGGACAUGAGGAUCACCCAUGUAUAUUAUUAGUAUAUAUUAUAUAU”, the “apparent Kd” value runs as follows: under setting [3], 18.5 nM; under setting [4], 19.2 nM.
For “GAAUAUUCGUUGAACAUGAGGAUCACCCAUGUAACUUGACAUGAGGAUAUGGAUUCUAAUUGGAUCCAGAAGGCAUGAAUAUUC”, the “apparent Kd” value by setting is: under setting [1], 75.3 nM; under setting [2], 26.9 nM.
As for “ACAUGAGGAUCACCCAUGUGAAAAGAAUGGCUGACACAGAGAUAGGAUAUAUGUGCAUAUCAAACAUAGAAGGGUCAUGACUGG”, the “apparent Kd” value runs as follows: under setting [3], 30.3 nM; under setting [4], 30.2 nM.
For the sequence “GUCCCGAGGGAGAAGGGCUAGGAGGUCCAGCUUAUGUGUGUUGCAACAUGAGGAUCACCCAUGUAGCAGGAUAUCCCUUGUACA”, the “apparent Kd” value amounted to 52.2 nM under setting [3] and 219 nM under setting [4].
As for “AGAUAACAUGUAGGAUAUCGAGGCCUGAGGCCUCGAGAAGGACAUGAGGAUCACCCAUGUUUGCCGAGCAUGGAAUCACGCACU”, the “apparent Kd” value under setting [3] came out at 18.4 nM and the “apparent Kd” value under setting [4] came to 54.6 nM.
As to “GAUUAAUGCAAGGAUAUGCUAUUAAUUUAUUUUGCAGAAGGUGCAACAUGAGGAUCACCCAUGUUGGAGGGUAU”, the “apparent Kd” value is 22.3 nM under setting [3] and 33.4 nM under setting [4].
Take “GAUCAACAUGAGGAUCACCCAUGUGAGGAUAUGAUACUAUGUACUUCGGUACAUAGUAUCAGAAGGCACAUAAA”: the “apparent Kd” value under setting [3] came to 67.9 nM and the “apparent Kd” value under setting [4] was found to be 218 nM.
For “CUCAUGUCAGGAUAUCGUGCAGCUACCGAAAGGUAGCUGCACGAGAAGGGACAUGAGGAUCACCCAUGUAUGAA”, the “apparent Kd” value by setting is: under setting [3], 22.2 nM; under setting [4], 18.4 nM.
With “CCGGAAACGGGUAGCUGACAUGAGGAUCACCCAUGUGUUUCACAGGAUAUGGAUCCUAAUUGGAUCCAGAAGGGUGUCAGCUAC”, the “apparent Kd” value runs as follows: under setting [1], 1040 nM; under setting [2], 157 nM.
“UUUUUACAUGAGGAUCACCCAUGUCAGGAUAUGCUUAUAUUUUAUUAUUUUAUUUUUUGCAGAAGGGACUAUUA”: the “apparent Kd” value was 91.8 nM under setting [3] and 68 nM under setting [4].
On to “AACCUACAUGAGGAUCACCCAUGUAAGGAUAUGGCAUGAUUUGCGUCAGCCCGUUAAGUUAGAAGGUGCGUCGG”, for which the “apparent Kd” value is, setting by setting: under setting [3], 14.8 nM; under setting [4], 16 nM.
The matching figures for “CAUAUACAGGGAGGAUAUAACAUGAGGAUCACCCAUGUGCAAUGCUCAAUGUUAGAAGGCCCAAUAGAAUCGCAAAAGGCAUCC”: 89.8 nM and 272 nM.
For the sequence “AAACACGGACAUGAGGAUCACCCAUGUGGCGAAAGCCUUGGGAGAAGGCCGAUAGCAAAGCUAUCGGAGGAUAUUCAUACCGUG”, the “apparent Kd” value amounted to 1200 nM under setting [1] and 61 nM under setting [2].
For the sequence “GGCAGAUGAGGAUAUACGUGCAAUCAGUGAUCCAGCCAUUAACAUGAGGAUCACCCAUGUAGAAGGCGUUUUCU”, the “apparent Kd” value runs as follows: under setting [3], 115 nM; under setting [4], 195 nM.
For “AUAGCGCCCGAGAAGGACGUACCACAUGUUGAUCACCGAUAUAAGGAACGUAGGAUAUUGGACAUGAGGAUCACCCAUGUGGAU”, the “apparent Kd” value was 122 nM under setting [1] and 47.1 nM under setting [2].
Take “UGAAAUCAUGUAGGAUAUGCAUGGCGAAGCUACGCAGAAGGACAUGAGGAUCACCCAUGUUAUAGCUACCCAGUUAGGUGGCAA”: the “apparent Kd” value reads like this: under setting [3], 145 nM; under setting [4], 157 nM.
Regarding “AAUAUAAGAGCUGGUCUCAAAAGAACAUGAGGAUCACCCAUGUAGGAUAUCAGCACGAUAAGUGCUGAGAAGGACAUCCAGCUC”, the “apparent Kd” value by setting is: under setting [3], 14.5 nM; under setting [4], 18.6 nM.
